Results as given in ChEMBL document CHEMBL1158008, “New bioactive flavonoids and stilbenes in cubé resin insecticide” (J Nat Prod, 1999).

Target: not listed separately
Experiment: Inhibition of bovine NADH-ubiquinone oxidoreductase
Parameters: species or system Bos taurus
Conditions: not given
How it was run: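 Bovine heart electron transport particles (inverted inner mitochondrial membrane vesicles, 40 µg protein) preincubated with compound 5 min at 25 °C in 50 mM phosphate pH 7.4, 250 mM sucrose. NADH added (28 µM final); activity followed as A340 loss over 3 min. IC50 from three experiments.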

Q: Which IC50 does the source give for CC1(C)C=Cc2c(ccc(C(=O)/C=C/c3ccc(O)cc3)c2O)O1 here?
A: The IC50 was 4.9 µM.

Q: For COc1ccc([C@@H]2CC(=O)c3c(O)c(CC=C(C)C)c4c(c3O2)C=CC(C)(C)O4)cc1O, which IC50 is on record?
A: Its IC50 is 2 µM.

Q: With COc1ccc([C@@H]2CC(=O)c3c(O)c(CC=C(C)C)c4c(c3O2)C=CC(C)(C)O4)cc1OC as the compound, how does the IC50 read?
A: Its IC50 is 2.1 µM.

Q: With COc1cc(/C=C/c2ccc3c(c2)OC(C)(C)C=C3)cc(OC)c1OC as the compound, how does the IC50 read?
A: The IC50 was 4.9 µM.

Q: With COc1cc(/C=C/C(=O)c2ccc3c(c2O)C=CC(C)(C)O3)ccc1O as the compound, how does the IC50 read?
A: The IC50 was 4.8 µM.

Q: Which IC50 does the source give for COc1cc(/C=C/c2ccc(O)cc2)cc2c1C=CC(C)(C)O2 here?
A: The IC50 was 5.3 µM.

Q: Which IC50 does the source give for COc1cc(/C=C/c2cc(OC)c3c(c2)OC(C)(C)C=C3)ccc1O here?
A: The IC50 was 8.1 µM.

Q: Which IC50 does the source give for COc1cc([C@@H]2CC(=O)c3c(O)c(CC=C(C)C)c4c(c3O2)C=CC(C)(C)O4)ccc1O here?
A: The IC50 was 0.68 µM.

Q: Which IC50 does the source give for COc1ccc([C@@H]2CC(=O)c3cc(CC=C(C)C)c4c(c3O2)C=CC(C)(C)O4)cc1OC here?
A: Its IC50 is 2.6 µM.

Q: With COc1cc(OC)c(-c2coc3c4c(ccc3c2=O)OC(C)(C)[C@@H](O)[C@H]4O)cc1OC (relative stereo) as the compound, how does the IC50 read?
A: Its IC50 is greater than 30 µM.

Q: For O=c1c(-c2ccc(O)cc2)coc2cc(O)cc(O)c12 [GENISTEIN], which IC50 is on record?
A: The IC50 was 35 µM.

Q: With Oc1ccc(/C=C/c2cc(O)cc(O)c2)cc1 [RESVERATROL] as the compound, how does the IC50 read?
A: Its IC50 is 26 µM.

Tested on: MCF7
Experiment: Cytotoxicity against human MCF7 cells after 72 hrs
Assay type: functional, cell-based
Conditions: MCF7, 72 h
How it was run: (§1)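 Test compound added to cultured cells, 72 h incubation, then viability read by MTT (3-(4,5-dimethylthiazol-2-yl)-2,5-diphenyltetrazolium bromide) reduction. IC50 derived from eight replicates per assay.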

Q: Which IC50 does the source give for CC1(C)C=Cc2c(ccc(C(=O)/C=C/c3ccc(O)cc3)c2O)O1 here?
A: Its IC50 is 27 µM.

Q: For COc1ccc([C@@H]2CC(=O)c3c(O)c(CC=C(C)C)c4c(c3O2)C=CC(C)(C)O4)cc1O, which IC50 is on record?
A: Its IC50 is 6.9 µM.

Q: With COc1ccc([C@@H]2CC(=O)c3c(O)c(CC=C(C)C)c4c(c3O2)C=CC(C)(C)O4)cc1OC as the compound, how does the IC50 read?
A: Its IC50 is 6.6 µM.

Q: Which IC50 does the source give for COc1cc(/C=C/c2ccc3c(c2)OC(C)(C)C=C3)cc(OC)c1OC here?
A: The IC50 was 24 µM.

Q: With COc1cc(/C=C/C(=O)c2ccc3c(c2O)C=CC(C)(C)O3)ccc1O as the compound, how does the IC50 read?
A: The IC50 was 10 µM.

Q: Which IC50 does the source give for COc1cc(/C=C/c2ccc(O)cc2)cc2c1C=CC(C)(C)O2 here?
A: Its IC50 is greater than 30 µM.

Q: For COc1cc(/C=C/c2cc(OC)c3c(c2)OC(C)(C)C=C3)ccc1O, which IC50 is on record?
A: Its IC50 is greater than 30 µM.

Q: With COc1cc([C@@H]2CC(=O)c3c(O)c(CC=C(C)C)c4c(c3O2)C=CC(C)(C)O4)ccc1O as the compound, how does the IC50 read?
A: Its IC50 is 3 µM.

Q: With COc1ccc([C@@H]2CC(=O)c3cc(CC=C(C)C)c4c(c3O2)C=CC(C)(C)O4)cc1OC as the compound, how does the IC50 read?
A: The IC50 was 5.7 µM.

Q: Which IC50 does the source give for COc1cc(OC)c(-c2coc3c4c(ccc3c2=O)OC(C)(C)[C@@H](O)[C@H]4O)cc1OC (relative stereo) here?
A: The IC50 was greater than 30 µM.

Q: For O=c1c(-c2ccc(O)cc2)coc2cc(O)cc(O)c12 [GENISTEIN], which IC50 is on record?
A: The IC50 was greater than 30 µM.

Q: With Oc1ccc(/C=C/c2cc(O)cc(O)c2)cc1 [RESVERATROL] as the compound, how does the IC50 read?
A: Its IC50 is greater than 30 µM.

Tested on: not listed separately
Experiment: Cytotoxicity against mouse Hepa1clc7 cells after 72 hrs
Assay type: functional, cell-based
Conditions: not given
How it was run: as §1

Q: Which IC50 does the source give for CC1(C)C=Cc2c(ccc(C(=O)/C=C/c3ccc(O)cc3)c2O)O1 here?
A: The IC50 was 10 µM.

Q: With COc1ccc([C@@H]2CC(=O)c3c(O)c(CC=C(C)C)c4c(c3O2)C=CC(C)(C)O4)cc1O as the compound, how does the IC50 read?
A: Its IC50 is 3.9 µM.

Q: With COc1ccc([C@@H]2CC(=O)c3c(O)c(CC=C(C)C)c4c(c3O2)C=CC(C)(C)O4)cc1OC as the compound, how does the IC50 read?
A: Its IC50 is 8.5 µM.

Q: Which IC50 does the source give for COc1cc(/C=C/c2ccc3c(c2)OC(C)(C)C=C3)cc(OC)c1OC here?
A: The IC50 was 7 µM.

Q: For COc1cc(/C=C/C(=O)c2ccc3c(c2O)C=CC(C)(C)O3)ccc1O, which IC50 is on record?
A: Its IC50 is 5.9 µM.

Q: Which IC50 does the source give for COc1cc(/C=C/c2ccc(O)cc2)cc2c1C=CC(C)(C)O2 here?
A: The IC50 was 8.5 µM.

Q: With COc1cc(/C=C/c2cc(OC)c3c(c2)OC(C)(C)C=C3)ccc1O as the compound, how does the IC50 read?
A: The IC50 was 13 µM.

Q: Which IC50 does the source give for COc1cc([C@@H]2CC(=O)c3c(O)c(CC=C(C)C)c4c(c3O2)C=CC(C)(C)O4)ccc1O here?
A: The IC50 was 3.5 µM.

Q: For COc1ccc([C@@H]2CC(=O)c3cc(CC=C(C)C)c4c(c3O2)C=CC(C)(C)O4)cc1OC, which IC50 is on record?
A: The IC50 was 5.1 µM.

Q: Which IC50 does the source give for COc1cc(OC)c(-c2coc3c4c(ccc3c2=O)OC(C)(C)[C@@H](O)[C@H]4O)cc1OC (relative stereo) here?
A: The IC50 was greater than 30 µM.

Q: Which IC50 does the source give for O=c1c(-c2ccc(O)cc2)coc2cc(O)cc(O)c12 [GENISTEIN] here?
A: Its IC50 is 11 µM.

Q: With Oc1ccc(/C=C/c2cc(O)cc(O)c2)cc1 [RESVERATROL] as the compound, how does the IC50 read?
A: The IC50 was 11 µM.
